In ChEMBL document CHEMBL5303300, “EUbOPEN Chemogenomics Library - Multiplex” (2023):
Several values for one entry are separate records, joined by “and”; a condition that tells them apart may be missing. Equal values may be shown once.

Test system: HEK-293T
Assay: Multiplex assay against HEK293T
Type: toxicity, cell-based
Conditions: human, number of replicates 2
Outline: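 Values for tubulin, mitochondrial-mass and membrane-permeability phenotypes are per cents of cells with healthy nuclei. These cells were identified by CellPathfinder machine-learning gating of live cells that had been stained at seeding with Hoechst33342, BioTracker Green Microtubule Cytoskeleton Dye, MitoTracker Red and Annexin V Alexa Fluor 680 and imaged on a CQ1 microscope at 37°C and 5% CO2 after compound addition. The gating first set Hoechst high-intensity objects apart from normal cells, then split normal cells into healthy, pyknosed or fragmented nuclei, and pyknosed cells into mitotic or apoptotic.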

[1] = 12 h, 1 µM, compound concentration 1 uM
[2] = 12 h, 10 µM, compound concentration 10 uM
[3] = 24 h, 1 µM, compound concentration 1 uM
[4] = 24 h, 10 µM, compound concentration 10 uM
[5] = 48 h, 1 µM, compound concentration 1 uM
[6] = 48 h, 10 µM, compound concentration 10 uM

Compound: CC(C)S(=O)(=O)c1ccccc1Nc1nc(N[C@@H]2CCCN(CCCCCCCNC(=O)COc3cccc4c3C(=O)N(C3CCC(=O)NC3=O)C4=O)C2)ncc1Cl (some centres not stated)
- Population Apoptotic (%) [1]: 72% and 70%
- Population Fragmented Nuclei (%) [1]: 2% and 3%
- Population Healthy Nuclei (%) [1]: 80% and 76%
- Population Hoechst High Intensity Objects (%) [1]: 8% and 16%
- Population Membrane Permeable-Phenotype (%) [1]: 0%
- Population Mitochondria Different-Phenotype (%) [1]: 61% and 50%
- Population Mitotic Cells (%) [1]: 27% and 29%
- Population Normal (%) [1]: 91% and 83%
- Population Pyknosed Nuclei (%) [1]: 17% and 19%
- Population Tubulin-Different-Phenotype (%) [1]: 75% and 73%
- Total Cell Count [1]: 378 and 397
- Population Apoptotic (%) [2]: 48% and 67%
- Population Fragmented Nuclei (%) [2]: 4% and 5%
- Population Healthy Nuclei (%) [2]: 63% and 65%
- Population Hoechst High Intensity Objects (%) [2]: 18% and 15%
- Population Membrane Permeable-Phenotype (%) [2]: 6%
- Population Mitochondria Different-Phenotype (%) [2]: 70%
- Population Mitotic Cells (%) [2]: 51% and 32%
- Population Normal (%) [2]: 81% and 84%
- Population Pyknosed Nuclei (%) [2]: 31% and 29%
- Population Tubulin-Different-Phenotype (%) [2]: 48% and 66%
- Total Cell Count [2]: 366 and 343
- Population Apoptotic (%) [3]: 65% and 76%
- Population Fragmented Nuclei (%) [3]: 3% and 5%
- Population Healthy Nuclei (%) [3]: 82% and 79%
- Population Hoechst High Intensity Objects (%) [3]: 12% and 14%
- Population Membrane Permeable-Phenotype (%) [3]: 1%
- Population Mitochondria Different-Phenotype (%) [3]: 65% and 63%
- Population Mitotic Cells (%) [3]: 34% and 23%
- Population Normal (%) [3]: 87% and 85%
- Population Pyknosed Nuclei (%) [3]: 14% and 15%
- Population Tubulin-Different-Phenotype (%) [3]: 69% and 67%
- Total Cell Count [3]: 385 and 384
- Population Apoptotic (%) [4]: 79% and 70%
- Population Fragmented Nuclei (%) [4]: 6% and 3%
- Population Healthy Nuclei (%) [4]: 65% and 61%
- Population Hoechst High Intensity Objects (%) [4]: 19%
- Population Membrane Permeable-Phenotype (%) [4]: 1% and 2%
- Population Mitochondria Different-Phenotype (%) [4]: 81% and 87%
- Population Mitotic Cells (%) [4]: 20% and 30%
- Population Normal (%) [4]: 80%
- Population Pyknosed Nuclei (%) [4]: 28% and 34%
- Population Tubulin-Different-Phenotype (%) [4]: 85% and 93%
- Total Cell Count [4]: 341 and 356
- Population Apoptotic (%) [5]: 78% and 74%
- Population Fragmented Nuclei (%) [5]: 3%
- Population Healthy Nuclei (%) [5]: 84% and 83%
- Population Hoechst High Intensity Objects (%) [5]: 12% and 14%
- Population Membrane Permeable-Phenotype (%) [5]: 0% and 1%
- Population Mitochondria Different-Phenotype (%) [5]: 66% and 57%
- Population Mitotic Cells (%) [5]: 21% and 25%
- Population Normal (%) [5]: 87% and 85%
- Population Pyknosed Nuclei (%) [5]: 11% and 13%
- Population Tubulin-Different-Phenotype (%) [5]: 66% and 57%
- Total Cell Count [5]: 316 and 306
- Population Apoptotic (%) [6]: 78% and 74%
- Population Fragmented Nuclei (%) [6]: 6% and 5%
- Population Healthy Nuclei (%) [6]: 70% and 63%
- Population Hoechst High Intensity Objects (%) [6]: 18% and 20%
- Population Membrane Permeable-Phenotype (%) [6]: 2% and 1%
- Population Mitochondria Different-Phenotype (%) [6]: 73% and 79%
- Population Mitotic Cells (%) [6]: 21% and 25%
- Population Normal (%) [6]: 81% and 79%
- Population Pyknosed Nuclei (%) [6]: 23% and 31%
- Population Tubulin-Different-Phenotype (%) [6]: 66% and 77%
- Total Cell Count [6]: 296 and 313

Compound: CC(C)c1cc(-c2ccc(F)c3ccccc23)nc(N)n1
- Population Apoptotic (%) [1]: 45% and 56%
- Population Fragmented Nuclei (%) [1]: 3%
- Population Healthy Nuclei (%) [1]: 88% and 87%
- Population Hoechst High Intensity Objects (%) [1]: 5%
- Population Membrane Permeable-Phenotype (%) [1]: 2%
- Population Mitochondria Different-Phenotype (%) [1]: 15%
- Population Mitotic Cells (%) [1]: 54% and 43%
- Population Normal (%) [1]: 94%
- Population Pyknosed Nuclei (%) [1]: 8% and 9%
- Population Tubulin-Different-Phenotype (%) [1]: 54% and 59%
- Total Cell Count [1]: 775 and 598
- Population Apoptotic (%) [2]: 62%
- Population Fragmented Nuclei (%) [2]: 3% and 4%
- Population Healthy Nuclei (%) [2]: 78% and 80%
- Population Hoechst High Intensity Objects (%) [2]: 7%
- Population Membrane Permeable-Phenotype (%) [2]: 1% and 0%
- Population Mitochondria Different-Phenotype (%) [2]: 25% and 20%
- Population Mitotic Cells (%) [2]: 37%
- Population Normal (%) [2]: 92%
- Population Pyknosed Nuclei (%) [2]: 18% and 15%
- Population Tubulin-Different-Phenotype (%) [2]: 66% and 60%
- Total Cell Count [2]: 434 and 448
- Population Apoptotic (%) [3]: 49% and 36%
- Population Fragmented Nuclei (%) [3]: 6% and 4%
- Population Healthy Nuclei (%) [3]: 88%
- Population Hoechst High Intensity Objects (%) [3]: 7% and 9%
- Population Membrane Permeable-Phenotype (%) [3]: 2% and 3%
- Population Mitochondria Different-Phenotype (%) [3]: 4% and 5%
- Population Mitotic Cells (%) [3]: 50% and 63%
- Population Normal (%) [3]: 92% and 90%
- Population Pyknosed Nuclei (%) [3]: 5% and 6%
- Population Tubulin-Different-Phenotype (%) [3]: 34% and 35%
- Total Cell Count [3]: 1247 and 898
- Population Apoptotic (%) [4]: 41% and 43%
- Population Fragmented Nuclei (%) [4]: 7% and 6%
- Population Healthy Nuclei (%) [4]: 84% and 82%
- Population Hoechst High Intensity Objects (%) [4]: 7% and 6%
- Population Membrane Permeable-Phenotype (%) [4]: 2% and 1%
- Population Mitochondria Different-Phenotype (%) [4]: 14% and 12%
- Population Mitotic Cells (%) [4]: 58% and 56%
- Population Normal (%) [4]: 92% and 93%
- Population Pyknosed Nuclei (%) [4]: 8% and 10%
- Population Tubulin-Different-Phenotype (%) [4]: 46% and 42%
- Total Cell Count [4]: 675 and 625
- Population Apoptotic (%) [5]: 10% and 18%
- Population Fragmented Nuclei (%) [5]: 16% and 10%
- Population Healthy Nuclei (%) [5]: 81% and 85%
- Population Hoechst High Intensity Objects (%) [5]: 9% and 10%
- Population Membrane Permeable-Phenotype (%) [5]: 5%
- Population Mitochondria Different-Phenotype (%) [5]: 0% and 1%
- Population Mitotic Cells (%) [5]: 90% and 81%
- Population Normal (%) [5]: 90% and 89%
- Population Pyknosed Nuclei (%) [5]: 2% and 4%
- Population Tubulin-Different-Phenotype (%) [5]: 17% and 23%
- Total Cell Count [5]: 3182 and 1908
- Population Apoptotic (%) [6]: 20% and 37%
- Population Fragmented Nuclei (%) [6]: 14% and 10%
- Population Healthy Nuclei (%) [6]: 81% and 86%
- Population Hoechst High Intensity Objects (%) [6]: 8% and 7%
- Population Membrane Permeable-Phenotype (%) [6]: 6% and 2%
- Population Mitochondria Different-Phenotype (%) [6]: 2% and 3%
- Population Mitotic Cells (%) [6]: 80% and 62%
- Population Normal (%) [6]: 91% and 92%
- Population Pyknosed Nuclei (%) [6]: 3% and 2%
- Population Tubulin-Different-Phenotype (%) [6]: 26% and 24%
- Total Cell Count [6]: 1507 and 1327
